Laboratory results published in ChEMBL document CHEMBL3621153, “Structure-Based Design of GNE-495, a Potent and Selective MAP4K4 Inhibitor with Efficacy in Retinal Angiogenesis” (ACS Med Chem Lett, 2015).
Values belong to the molecule of their own block, whether it stands above or below them. Calls of active or inactive are those of the source. The calls are words filed in the database; no cut-off is given here.

Experiments:
[1] = Clearance in rat liver microsomes assessed as compound remaining incubated for 1 hr by LC-MS/MS method; format: ADME
How it was run: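 Compounds incubated with rat liver microsomes for 1 h; percent parent remaining quantified by LC–MS/MS.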

[2] = target: T1, Mitogen-activated protein kinase kinase kinase kinase 4 (Homo sapiens, UniProt O95819); experiment: Inhibition of MAP4K4 (unknown origin) by LC3K method
T1 sequence (O95819 whole entry): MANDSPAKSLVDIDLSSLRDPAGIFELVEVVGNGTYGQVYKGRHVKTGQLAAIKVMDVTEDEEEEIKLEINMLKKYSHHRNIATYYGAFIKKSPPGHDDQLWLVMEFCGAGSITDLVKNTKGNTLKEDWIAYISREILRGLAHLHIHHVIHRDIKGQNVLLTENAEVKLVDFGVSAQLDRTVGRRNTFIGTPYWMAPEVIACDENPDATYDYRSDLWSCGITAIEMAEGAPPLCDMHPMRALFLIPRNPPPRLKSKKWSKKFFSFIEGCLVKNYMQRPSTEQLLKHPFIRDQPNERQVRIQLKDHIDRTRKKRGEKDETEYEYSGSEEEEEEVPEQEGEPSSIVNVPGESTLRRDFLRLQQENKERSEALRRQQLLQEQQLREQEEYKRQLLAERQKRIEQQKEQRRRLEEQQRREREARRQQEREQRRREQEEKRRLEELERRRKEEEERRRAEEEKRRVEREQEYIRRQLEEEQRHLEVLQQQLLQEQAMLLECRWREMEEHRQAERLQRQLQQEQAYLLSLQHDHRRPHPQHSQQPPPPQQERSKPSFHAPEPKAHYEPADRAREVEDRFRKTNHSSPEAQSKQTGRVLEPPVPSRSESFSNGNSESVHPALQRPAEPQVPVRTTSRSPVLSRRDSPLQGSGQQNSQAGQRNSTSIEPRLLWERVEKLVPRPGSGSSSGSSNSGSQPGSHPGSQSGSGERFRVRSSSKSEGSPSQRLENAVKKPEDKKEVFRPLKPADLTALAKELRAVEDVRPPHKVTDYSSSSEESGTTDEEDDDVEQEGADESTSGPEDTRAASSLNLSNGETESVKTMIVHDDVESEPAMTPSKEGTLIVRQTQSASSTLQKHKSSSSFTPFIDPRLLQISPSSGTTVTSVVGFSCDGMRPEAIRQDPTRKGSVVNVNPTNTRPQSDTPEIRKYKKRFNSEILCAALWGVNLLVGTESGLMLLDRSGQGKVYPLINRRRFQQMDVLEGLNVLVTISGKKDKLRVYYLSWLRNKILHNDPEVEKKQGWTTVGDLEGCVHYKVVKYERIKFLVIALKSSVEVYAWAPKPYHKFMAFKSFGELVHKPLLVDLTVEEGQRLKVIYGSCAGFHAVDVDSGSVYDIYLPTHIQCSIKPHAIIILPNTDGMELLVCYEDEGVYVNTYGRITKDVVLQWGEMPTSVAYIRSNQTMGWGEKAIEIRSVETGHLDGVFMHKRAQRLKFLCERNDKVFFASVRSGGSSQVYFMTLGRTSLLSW
How it was run: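 Kinase activity read on a Caliper LabChip 3000 platform, with IC50 values derived from that read-out.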

[3] = Clearance in human liver microsomes assessed as compound remaining incubated for 1 hr by LC-MS/MS method; format: ADME
[4] = Clearance in mouse liver microsomes assessed as compound remaining incubated for 1 hr by LC-MS/MS method; format: ADME
[5] = target: T1, Mitogen-activated protein kinase kinase kinase kinase 4; experiment: Inhibition of MAP4K4 (unknown origin) by Z'LYTE assay
HUVEC = experiment: Anti-angiogenesis activity in HUVEC assessed as inhibition of cell migration; format: functional, cell-based; conditions: Homo sapiens
[6] = Apparent permeability in MDCK cells at 10 uM incubated over 60 mins; format: ADME, cell-based, Canis lupus familiaris; conditions: dog
How it was run: (§1)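 MDCK cells exposed to test compound at 10 μM over 60 min. Apparent permeability (Papp) measured. Efflux ratio derived from apical–basolateral versus basolateral–apical flux rates.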

[7] = Efflux ratio in MDCK cells at 10 uM incubated over 60 mins; format: ADME, cell-based, Canis lupus familiaris; conditions: dog; how it was run: as §1
[8] = Ratio of drug level in brain to plasma in rat administered as cassette dosing; format: ADME, organism-based; conditions: read-out: BPR
How it was run: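 Brain-to-plasma ratio determined in rats after IV cassette dosing.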

Mus musculus [9] = experiment: Drug level in neonatal mouse pups assessed as time duration for sustained drug exposure at 25 and 50 mg/kg, ip; format: ADME, organism-based; conditions: in vivo
How it was run: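 Neonatal mouse pups given 25 or 50 mg/kg intraperitoneally. Plasma exposure followed over 24 h post-dose.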

[10] = Oral bioavailability in rat at 5 mg/kg; format: ADME, organism-based; conditions: in vivo
How it was run: (§2)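 Oral dose of 5 mg/kg given as a suspension in 0.5% (w/v) methylcellulose/0.2% (w/v) Tween 80 in sterile water, in mouse, rat or dog. Three animals per group; means reported. Bioavailability derived against a 1 mg/kg IV bolus.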

[11] = Clearance in mouse at 1 mg/kg, iv; format: ADME, organism-based; conditions: in vivo
How it was run: (§3)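 Single IV bolus of 1 mg/kg given as a solution in 10% EtOH, 30% PEG400, 60% 50 mM citrate, pH 3.0, in mouse, rat or dog. Three animals per group; mean values reported.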

[12] = Cmax in dog at 1 mg/kg, iv; format: ADME, organism-based, Canis lupus familiaris; set-up: dose 1 mg/kg, route intravenous; conditions: in vivo; how it was run: as §3
[13] = Protein binding in mouse plasma; format: ADME, cell-free; conditions: read-out: PPB (converted)
Mus musculus [14] = experiment: Volume of distribution in mouse at 5 mg/kg, po; format: ADME, organism-based; conditions: in vivo
[15] = Half life in mouse at 1 mg/kg, iv; format: ADME, organism-based; conditions: in vivo; how it was run: as §3
[16] = Cmax in rat at 5 mg/kg, po; format: ADME, organism-based; set-up: dose 5 mg/kg, route oral; conditions: in vivo; how it was run: as §2
Canis familiaris [17] = experiment: AUC (infinity) in dog at 5 mg/kg, po; format: ADME, organism-based, Canis lupus familiaris; set-up: dose 5 mg/kg, time infinity, route oral; conditions: in vivo
[18] = Oral bioavailability in mouse at 5 mg/kg; format: ADME, organism-based; conditions: in vivo; how it was run: as §2
Mus musculus [19] = experiment: Anti-angiogenesis activity in neonatal mouse pups assessed as delay in retinal vascular outgrowth dosed intraperitoneally daily form P1 to P5 days by isolectin -B4 staining; format: functional, organism-based
How it was run: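 Newborn mice dosed IP daily with vehicle or 100 mg/kg from P1 to P5. Retinas flat-mounted at P6 and stained with isolectin-B4. Avascular area normalized to total retina, one value per retina. Mann–Whitney unpaired test.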

[20] = AUC (infinity) in rat at 5 mg/kg, po; format: ADME, organism-based; set-up: dose 5 mg/kg, time infinity, route oral; conditions: in vivo
[21] = Cmax in mouse at 1 mg/kg, iv; format: ADME, organism-based; set-up: dose 1 mg/kg, route intravenous; conditions: in vivo; how it was run: as §3
Canis familiaris [22] = experiment: Oral bioavailability in dog at 5 mg/kg; format: ADME, organism-based, Canis lupus familiaris; conditions: in vivo; how it was run: as §2
[23] = Half life in rat at 1 mg/kg, iv; format: ADME, organism-based; conditions: in vivo; how it was run: as §3
[24] = Cmax in rat at 1 mg/kg, iv; format: ADME, organism-based; set-up: dose 1 mg/kg, route intravenous; conditions: in vivo; how it was run: as §3
Canis familiaris [25] = experiment: Volume of distribution in dog at 5 mg/kg, po; format: ADME, organism-based, Canis lupus familiaris; conditions: in vivo
[26] = Cmax in mouse at 5 mg/kg, po; format: ADME, organism-based; set-up: dose 5 mg/kg, route oral; conditions: in vivo; how it was run: as §2
Brain = experiment: Free drug concentration in mouse brain; format: ADME, tissue-based; conditions: in vivo
How it was run: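 Unbound drug concentration in brain measured in mice at the 1 h time point of the cross-species PK study.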

Rattus norvegicus = experiment: Volume of distribution in rat at 5 mg/kg, po; format: ADME, organism-based; conditions: in vivo
[27] = Half life in dog at 1 mg/kg, iv; format: ADME, organism-based, Canis lupus familiaris; conditions: in vivo; how it was run: as §3
[28] = Protein binding in rat plasma; format: ADME, cell-free; conditions: read-out: PPB (converted)
[29] = Tmax in rat at 5 mg/kg, po; format: ADME, organism-based; conditions: in vivo; how it was run: as §2
[30] = Clearance in rat at 1 mg/kg, iv; format: ADME, organism-based; conditions: in vivo; how it was run: as §3
Mus musculus [31] = experiment: Anti-angiogenesis activity in neonatal mouse pups assessed as induction of abnormal retinal vascular morphology at 100 mg/kg, ip dosed daily form P1 to P6 days by isolectin -B4 staining
[32] = Cmax in dog at 5 mg/kg, po; format: ADME, organism-based, Canis lupus familiaris; set-up: dose 5 mg/kg, route oral; conditions: in vivo; how it was run: as §2
[33] = Tmax in mouse at 5 mg/kg, po; format: ADME, organism-based; conditions: in vivo; how it was run: as §2
[34] = AUC (infinity) in mouse at 5 mg/kg, po; format: ADME, organism-based; set-up: dose 5 mg/kg, time infinity, route oral; conditions: in vivo
[35] = Tmax in dog at 5 mg/kg, po; format: ADME, organism-based, Canis lupus familiaris; conditions: in vivo; how it was run: as §2

- CLhep predicted [1]: 1.68 L/h/kg
- IC50 [2]: 0.016 µM
SMILES: Nc1ncc(C(=O)NC2CC2)c2ccc(-c3cccc(F)c3)cc12

- CLhep predicted [3]: 0.96 L/h/kg
- CLhep predicted [4]: 4.68 L/h/kg
- IC50 [5]: 0.0014 µM
- Papp at 1 h, 10 µM [6]: 34 nm/s
- efflux ratio at 1 h, 10 µM [7]: 0.74
SMILES: Nc1ncc(C(=O)NC2CC2)c2ccc(-c3cccc(F)c3)nc12
- IC50 (HUVEC): 0.099 µM

- CLhep predicted [1]: 2.4 L/h/kg
- IC50 [5]: 0.018 µM
SMILES: NC(=O)c1cnc(N)c2cc(-c3cccc(F)c3)ccc12

- CLhep predicted [1]: 0.54 L/h/kg
- IC50 [5]: 0.032 µM
SMILES: CC(=O)N1CC(NC(=O)c2cnc(N)c3cc(-c4cccc(F)c4)ccc23)C1

- CLhep predicted [3]: 0.36 L/h/kg
- CLhep predicted [4]: 3.66 L/h/kg
- IC50 [5]: 0.0037 µM
- Papp at 1 h, 10 µM [6]: 101 nm/s
- efflux ratio at 1 h, 10 µM [7]: 0.83
SMILES: Nc1ncc(C(=O)N[C@H]2C[C@@H](O)C2)c2ccc(-c3cccc(F)c3)nc12
- IC50 (HUVEC): 0.215 µM

- CLhep predicted [1]: 0.894 L/h/kg
- IC50 [5]: 0.041 µM
- Kp [8]: 0.02
SMILES: Nc1ncc(C(=O)NC2CC(O)C2)c2ccc(-c3cccc(F)c3)cc12 (mixture of isomers)

- CLhep predicted [1]: 0.642 L/h/kg
SMILES: Nc1ncc(C(=O)NC2CNC2)c2ccc(-c3cccc(F)c3)cc12

- CLhep predicted [1]: 2.85 L/h/kg
SMILES: Nc1ncnc2ccc(-c3cccc(F)c3)cc12

- CLhep predicted [1]: 0.762 L/h/kg
SMILES: CNC(=O)N1CC(NC(=O)c2cnc(N)c3cc(-c4cccc(F)c4)ccc23)C1

- CLhep predicted [3]: 0.54 L/h/kg
- CLhep predicted [4]: 1.92 L/h/kg
- Papp at 1 h, 10 µM [6]: 24 nm/s
- efflux ratio at 1 h, 10 µM [7]: 1.1
SMILES: CNC(=O)N1CC(NC(=O)c2cnc(N)c3nc(-c4cccc(F)c4)ccc23)C1
- IC50 (HUVEC): 0.196 µM

- CLhep predicted [1]: 1.38 L/h/kg
- IC50 [5]: 0.046 µM
- Kp [8]: 0.12
SMILES: N#CCNC(=O)c1cnc(N)c2cc(-c3cccc(F)c3)ccc12

- CLhep predicted [3]: 0.3 L/h/kg
- CLhep predicted [4]: 1.68 L/h/kg
- IC50 [5]: 0.0035 µM
SMILES: CCC(=O)N1CC(NC(=O)c2cnc(N)c3nc(-c4cccc(F)c4)ccc23)C1
- IC50 (HUVEC): 0.079 µM

- Time (Mus musculus [9]): > 24 h
- bioavailability [10]: 40%
- clearance [11]: 1.14 L/h/kg
- Cmax [12]: 3.9 µM
- CLhep predicted [3]: 0.42 L/h/kg
- fraction unbound [13]: 0.056
- CLhep predicted [4]: 0.78 L/h/kg
- Vd (Mus musculus [14]): 1.6 L/kg
- half-life [15]: 1.5 h
- Cmax [16]: 1.5 µM
- AUC (Canis familiaris [17]): 21 µM·h
- IC50 [5]: 0.0037 µM
- bioavailability [18]: 47%
- AUC(0-inf) [20]: 12 µM·h
- Cmax [21]: 2.7 µM
- F (Canis familiaris [22]): 37%
- half-life [23]: 3.4 h
- Cmax [24]: 4 µM
- Vd (Canis familiaris [25]): 1.1 L/kg
- Cmax [26]: 1.4 µM
- Drug uptake(free) (Brain): 0.008 µM
- Vd (Rattus norvegicus): 1.2 L/kg
- Papp at 1 h, 10 µM [6]: 73 nm/s
- half-life [27]: 1.8 h
- fraction unbound [28]: 0.022
- Tmax [29]: 4 h
- clearance [30]: 0.45 L/h/kg
- Cmax [32]: 1.2 µM
- Tmax [33]: 1 h
- AUC(0-inf) [34]: 5.3 µM·h
- Tmax [35]: 1.7 h
- efflux ratio at 1 h, 10 µM [7]: 2.3
SMILES: Nc1ncc(C(=O)NC2CN(C(=O)C3CC3)C2)c2ccc(-c3cccc(F)c3)nc12
- Activity (Mus musculus [19]): Active
- IC50 (HUVEC): 0.057 µM
- Activity (Mus musculus [31]): Active
